# Compounds with a hit are over-represented: about 1.9% of the library has one in this group of screens.
# ADAM10 inh = inhibits human ADAM10 | O14672 | recombinant ADAM10, EDANS/DABCYL FRET peptide cleavage, 3 h | inhibition, % at 7 µM | 370,000 compounds, 0.62% hits;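 active = inhibition above a per-campaign cutoff equal to the mean of compounds falling between control-based bounds plus 3 SD, cut at about 20% in these data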;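 note: 0% = DMSO wells while the 100% control is not disclosed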
# SENP1 FRET inh = inhibitors of human SENP1 SUMO protease catalytic domain | inhibition, % at 10 µM | recombinant SENP1 catalytic domain, CyPet-SUMO1-YPet FRET cleavage | Q9P0U3 | 360,000 compounds, 0.21% hits;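 active = inhibition at least 30% at 10 µM, raw YFP signal under a set limit, fluorescence ratio 0.5 to 1.5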;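 note: 0% = enzyme with DMSO and 100% = no enzyme wells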
#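 Assay system – human recombinant His6-tagged SENP1 catalytic domain enzyme · Input – SENP1 enzyme, 20 pM final · Buffer or medium – Tris pH 8 buffer plus EDTA, NaCl, BME, BSA, NP40, catalase · Schedule – 50 min reaction at room temperature · Technique – FRET read of cyan and yellow fluorescence · Control set – no-enzyme wells low, DMSO-plus-enzyme wells high control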
# ADAM17 inh = inhibitors of human ADAM17. P78536. recombinant ADAM17, EDANS/DABCYL FRET peptide cleavage. inhibition, % at 6.95 µM. 370,000 compounds, 0.83% hits. AID 720648;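 active = inhibition above the mean of compounds lying between control limits plus 3 SD, set per campaign, cut at about 8.5% in these data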;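 note: 0% = DMSO-only wells as the low control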
# Target sequence (P78536 215-824 limits assumed): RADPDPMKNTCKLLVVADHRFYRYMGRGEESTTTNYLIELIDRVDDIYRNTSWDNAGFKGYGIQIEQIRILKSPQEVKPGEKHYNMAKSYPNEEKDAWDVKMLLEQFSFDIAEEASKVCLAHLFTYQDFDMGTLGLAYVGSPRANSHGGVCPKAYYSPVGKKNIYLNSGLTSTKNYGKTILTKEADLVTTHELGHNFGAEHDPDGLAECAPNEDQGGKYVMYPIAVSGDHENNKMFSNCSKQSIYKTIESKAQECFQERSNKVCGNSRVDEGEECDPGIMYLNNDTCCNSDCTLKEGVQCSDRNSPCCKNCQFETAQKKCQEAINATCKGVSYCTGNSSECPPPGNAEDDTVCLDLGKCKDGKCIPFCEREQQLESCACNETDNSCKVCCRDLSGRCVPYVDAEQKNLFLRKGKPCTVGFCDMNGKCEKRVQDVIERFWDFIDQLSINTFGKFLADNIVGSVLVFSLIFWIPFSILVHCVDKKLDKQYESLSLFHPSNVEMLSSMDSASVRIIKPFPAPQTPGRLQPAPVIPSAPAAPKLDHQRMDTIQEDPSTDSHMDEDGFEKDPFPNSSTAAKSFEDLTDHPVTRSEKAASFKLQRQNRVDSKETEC
# FAS-TE inh = inhibitors of human fatty acid synthase thioesterase domain; P49327; inhibition, % at 15 µM; 360,000 compounds, 0.67% hits; recombinant FAS-TE, OMFH fluorogenic substrate, fluorescence endpoint;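 active = compounds whose normalised, plate-corrected inhibition of enzyme fluorescence in the single-dose primary screen is 50% or more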;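 note: 0% = DMSO with enzyme and 100% = substrate without enzyme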
# ADAM10 ctr = inhibits human ADAM10 in ADAM17 exosite counter-screen; shares compounds with ADAM17 inh; recombinant ADAM10, EDANS/DABCYL FRET peptide cleavage, 3 h; inhibition, % at 6.95 µM; 2,900 compounds, 47% hits; AID 743256;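 active = mean inhibition over the triplicate runs exceeds the activity threshold set in the earlier primary screen, cut at about 20% in these data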;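 note: 0% = DMSO wells and 100% = marimastat wells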
# ADAM17 confirm = human ADAM17 inhibition, confirmation; 2,900 compounds, 65% hits; shares compounds with ADAM17 inh; inhibition, % at 6.95 µM; recombinant ADAM17, EDANS/DABCYL QFRET peptide cleavage;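 active = mean inhibition across replicates above the hit cutoff set in the primary screen, cut at about 8.5% in these data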;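 note: 0% = DMSO wells and 100% = marimastat wells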
# Numbers without * were called inactive; / = not tested or not shown.
SMILES,ADAM10 inh,SENP1 FRET inh,ADAM17 inh,FAS-TE inh,ADAM10 ctr,ADAM17 confirm
COc1cccc(Cn2cnc3c(NS(=O)(=O)c4cc(Cl)ccc4Cl)c(C)c(C)cc32)c1,20,1,8.9*,31,20*,11*
Clc1ccc(-n2c(SC/C=C/c3ccccc3)nnc2-c2cccnc2)cc1,19,1,14*,24,1,6
O=C(CCCC(=O)N(c1ccc2c(c1)OCCO2)C(C(=O)NC1CCCCC1)c1ccc(F)cc1)Nc1ccccn1 (configuration not stated),-5,3,-1,2,/,/
CN(CCc1ccccn1)C(=O)Cn1nc(-c2ccccc2)ccc1=O,-5,/,0,/,/,/
O=C(CC1SC(=Nc2ccccc2)N(CCc2c[nH]c3ccccc23)C1=O)Nc1ccccc1F (configuration not stated),14,-9,9.9*,27,24*,13*
O=C(NC(Cc1ccccc1)C(=O)N1CCCCC1)c1ccccc1 (configuration not stated),2,0,9.3*,-7,8,5
Cc1ccc(S(=O)(=O)N2CCC(C(=O)OC(C)C(=O)NCc3ccccc3)CC2)cc1C (configuration not stated),15,0,9.7*,9,7,7
COc1ccc(-n2c(=S)[nH]c3c(oc4ccccc43)c2=O)cc1,6,0,9.2*,-8,3,6
FC(F)(F)Oc1cccc(Cn2ccc3ccc(-c4ccc5ccn(Cc6ccccc6)c5c4)cc32)c1,-46,/,-16,/,/,/
COc1ccc(-c2cc(-c3n[nH]c(=S)n3-c3cc(OC)ccc3OC)[nH]n2)cc1,16,0,9.5*,-3,23*,13*
COc1cc2c(c(O)c1OC)-c1c(cc(OC)c(OC)c1OC)C[C@@H](C)[C@@H](C)C2,-2,-1,8.8*,0,13,7
CN(Cc1ccc(F)cc1)C(=O)c1cccc(OCc2ccccc2)c1,13,0,8.7*,27,7,12*
COC(=O)[C@@]12C[C@@H](CC(=O)NCc3ccccc3)C(=O)N(Cc3cccc4ccccc34)C1=CCC(C)(C)C2,17,2,9.1*,/,15,6
COC(=O)[C@]12CCCCC=C1N(CCc1ccc(OC)c(OC)c1)C(=O)[C@H](CC(=O)NCc1cccc(C(F)(F)F)c1)C2,13,3,8.8*,/,24*,15*
COc1ccc(-n2c(COc3ccc(C)cc3)nnc2SCC(=O)c2ccc(-c3ccccc3)cc2)cc1,5,/,2,/,/,/
COC(=O)[C@H](CC(C)C)N1Cc2nnn(Cc3ccc(C)cc3)c2-c2cc(F)ccc2S1(=O)=O,14,/,10*,/,18,14*
COc1ccc(-c2cn[nH]c2-c2ccc(OCc3ccc(F)cc3)cc2O)cc1OC,19,3,6,-12,/,/
CCOc1ccc(S(=O)(=O)c2ccc(C)cc2)c2c1no[n+]2[O-],7,3,11*,34,2,5
CC(C)(C)c1ccc(-c2cn(C[C@H](Cc3ccccc3)n3c(=O)c4ccccc4n3Cc3ccco3)nn2)cc1,-37,/,-6,/,/,/
CCOc1ccc(NS(=O)(=O)c2cc(Cl)ccc2OC)cc1,14,1,12*,3,12,7
CC(=O)Nc1ccc(NC(=O)C2CCCN(c3nnc(-n4cccc4)s3)C2)cc1 (configuration not stated),6,1,7,-7,/,/
CCN(Cc1ccccc1)CC(O)COC(c1ccc(OC)cc1)c1ccc(OC)cc1 (configuration not stated),4,-1,11*,7,3,8
C[C@@H]1C[C@H]2[C@@H](Cc3ccccc3)C(=O)N3[C@H](c4ccccc4)[C@H](C)C[C@H]3[C@@H](Cc3ccccc3)C(=O)N2[C@@H]1c1ccccc1,10,/,5,/,/,/
CC(=O)Nc1sc2c(c1-c1cc3ccccc3o1)CCNC2,-28,/,-11,/,/,/
COC(=O)C1CN(Cc2ccc(F)cc2)CCS(=O)(=O)N1Cc1ccc(C)cc1 (configuration not stated),9,/,1,/,/,/
SMILES,ADAM10 inh,SENP1 FRET inh,ADAM17 inh,FAS-TE inh,ADAM10 ctr,ADAM17 confirm
CCCCN1CN2Cc3cc(F)ccc3C2CS1(=O)=O (configuration not stated),1,/,1,/,/,/
OCc1cccc[n+]1CCc1ccccc1,0,0,11*,-10,-11,-1
CCOc1ccc(CNC(=S)N/N=C/c2ccc(OC)c(OC)c2)cc1,10,-1,8.7*,42,14,15*
COc1cccc(/C=C2\CC3(OC(=O)c4cccc(F)c4)CCCN2C3)c1 (configuration not stated),-4,/,3,/,/,/
CN1CCN(C(=O)/C(=C/c2ccccc2)c2ccccc2)CC1,4,1,8.7*,-9,-9,-4
COc1cc(C)c(C(=O)Oc2cc(C)c(C(=O)O)c(O)c2)c(O)c1,-8,0,-1,-21,/,/
O=C(Nc1cccc(F)c1)Nc1ccc2c(c1)OCO2,10,1,10*,0,6,5
Cc1sc2nc(SCC(=O)c3ccc(O)c(O)c3)n(C)c(=O)c2c1C,9,/,4,/,/,/
CCOC(=O)c1c(NC(=O)C2C3C=CC(CC3)C2C(=O)O)sc(C)c1C (configuration not stated),2,0,9.1*,-8,-12,0
COc1ccc(C2C3=C(N=C4SCC(=O)N42)c2ccccc2CC3)cc1OC (configuration not stated),14,-7,9.3*,12,-2,2
CN(CC(=O)NCC(=O)Nc1ccc(F)cc1)CC(=O)Nc1ccc(Cl)c(C(F)(F)F)c1,-17,2,-1,16,/,/
COc1ccc(N2C(=O)c3ccccc3C2=O)cc1,-5,2,-3,3,/,/
CCOc1ccc(/C=C/C(=O)c2cc(Br)ccc(=O)c2O)cc1,8,3,11*,26,4,22*
CCc1ccc(OC)c(S(=O)(=O)Nc2ccc(Cc3ccncc3)cc2)c1,12,2,9.2*,8,12,9
CCO[C@H]1OC(C(=O)NCc2nc3ccccc3[nH]2)=C[C@@H](c2ccccc2)[C@@H]1CCCO,-3,1,-2,3,/,/
COc1ccc(OC)c(NC(=O)Cc2csc(NC(=O)Nc3ccccc3OC)n2)c1,5,-1,4,10,/,/
CCCCCC[C@H](CC)CN(C(=O)Oc1ccccc1)c1ccccc1,-16,/,-5,/,/,/

# Source: PubChem BioAssay (several laboratories)
